Laboratory results published in ChEMBL document CHEMBL5104216, “Fragment-Sized Thiazoles in Fragment-Based Drug Discovery Campaigns: Friend or Foe?” (ACS Med Chem Lett, 2022).

Tests used:
[1] = Redox activity of compound assessed as redox index at 100 uM measured by H2DCFDA assay; format: physicochemical
Procedure, shortened: (§1)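 Reactive oxygen species, with or without the reducing agent TCEP, detected with the fluorescent probe H2DCFDA. Compound spectral interference (autofluorescence) checked under the assay conditions.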

[2] = Redox activity of compound assessed as redox index at 10 uM measured by resazurin assay; format: physicochemical
Procedure, shortened: (§2)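 Free radicals formed by redox cycling with DTT detected with resazurin by fluorimetric read-out. Spectral interference checked.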

[3] = target: UDP-N-acetylglucosamine 1-carboxyvinyltransferase (Escherichia coli K-12) (UniProt P0A749); experiment: Inhibition of recombinant Escherichia coli MurA assessed as residual activity at 500 uM using UDP-N-acetylglucosamine as substrate preincubated for 30 mins followed by substrate addition and measured by malachite green based colorimetric assay relative to control
UDP-N-acetylglucosamine 1-carboxyvinyltransferase (Escherichia coli K-12), sequence (P0A749 whole entry): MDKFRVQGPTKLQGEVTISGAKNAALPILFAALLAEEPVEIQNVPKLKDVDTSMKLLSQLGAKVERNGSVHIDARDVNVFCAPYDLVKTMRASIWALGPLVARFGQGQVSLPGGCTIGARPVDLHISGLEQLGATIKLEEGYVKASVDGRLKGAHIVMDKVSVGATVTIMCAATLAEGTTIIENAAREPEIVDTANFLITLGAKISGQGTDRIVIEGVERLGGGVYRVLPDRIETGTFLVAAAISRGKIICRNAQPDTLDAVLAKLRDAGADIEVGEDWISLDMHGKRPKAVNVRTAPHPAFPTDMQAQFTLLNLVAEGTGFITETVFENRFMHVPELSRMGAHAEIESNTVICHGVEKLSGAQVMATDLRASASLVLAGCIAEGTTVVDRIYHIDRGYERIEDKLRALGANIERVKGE
Procedure, shortened: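 E. coli MurA at 500–625 μM with 30 min preincubation before substrate addition. Malachite green colorimetric read-out. Activity threshold was <50% residual activity.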

[4] = target: D-alanine--D-alanine ligase B (Escherichia coli K-12) (UniProt P07862); experiment: Inhibition of recombinant Escherichia coli DdlB assessed as residual activity at 500 uM using D-alanine as substrate incubated for 20 mins and measured by malachite green based colorimetric assay relative to control
Procedure, shortened: (§3)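 Screened at 500–625 μM with malachite green colorimetric read-out. Activity threshold was <50% residual activity.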

[5] = Redox activity of compound assessed as redox index at 1 uM measured by resazurin assay; format: physicochemical; procedure, shortened: as §2
[6] = Aqueous stability of the compound at pH 7.4 measured after 60 mins by spectrophotometric analysis; format: physicochemical; conditions: buffer, pH 7.4, 1 h
Procedure, shortened: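 Followed by spectrophotometry as changes in the compound absorption spectrum over time in 50 mM Tris-HCl pH 7.4, 0.5 mM EDTA, read after 60 min in 96-well microplate format. Compounds with low absorbance were not evaluated.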

[7] = system: Mycobacterium tuberculosis; experiment: Inhibition of Mycobacterium tuberculosis MetAP1a assessed as residual activity at 625 uM using L-methionine 7-amido-4-methylcoumarin as fluorogenic substrate and measured by fluorescence based assay
Procedure, shortened: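 Kinetic fluorescence assay in which the enzyme hydrolyses L-methionine 7-amido-4-methylcoumarin to fluorescent 7-amino-4-methylcoumarin. Compounds were tested at 500–625 μM, and activity was called at <50% residual activity. Spectral interference was checked by measuring absorbance at the excitation and emission wavelengths and compound autofluorescence.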

[8] = Redox activity of compound assessed as redox index at 100 uM measured by HRP-PR assay; format: physicochemical
Procedure, shortened: (§4)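 H2O2 from redox cycling, with or without DTT, detected with horseradish peroxidase-phenol red (HRP-PR).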

[9] = Redox activity of compound assessed as redox index at 100 uM in presence of 100 uM TCEP measured by H2DCFDA assay; format: physicochemical; procedure, shortened: as §1
[10] = Thiol reactivity of compound measured by TNB2- assay; format: physicochemical
Procedure, shortened: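 Reactivity toward the thiol surrogate TNB2– in a nonproteinaceous setting without TCEP. Reversibility tested by adding TCEP and checking that absorbance was restored.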

[11] = Redox activity of compound assessed as redox index at 100 uM in presence of 1 mM DTT measured by HRP-PR assay; format: physicochemical; procedure, shortened: as §4
[12] = target: Replicase polyprotein 1ab (Severe acute respiratory syndrome coronavirus 2) (UniProt P0DTD1); experiment: Inhibition of recombinant SARS-CoV-2 3CLpro expressed in Escherichia coli NiCo21(DE3) assessed as residual activity at 500 uM using DABCYL-KTSAVLQSGFRKME-EDANS as substrate preincubated for 30 mins in presence of 1mM DTT followed by substrate addition and measured by FRET assay relative to control
Procedure, shortened: (§5)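 Kinetic fluorescence read-out of cleavage of a FRET substrate carrying a DABCYL–EDANS pair. Compounds were tested at 500–625 μM, and <50% residual activity was taken as the activity threshold. To exclude false positives, absorbance at the excitation and emission wavelengths and autofluorescence of the compounds were measured.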

[13] = target: UDP-N-acetylglucosamine 1-carboxyvinyltransferase (Escherichia coli K-12) (UniProt P0A749); experiment: Inhibition of recombinant Escherichia coli MurA assessed as residual activity at 500 uM using UDP-N-acetylglucosamine as substrate and measured by malachite green based colorimetric assay relative to control; procedure, shortened: as §3
[14] = target: Replicase polyprotein 1ab (Severe acute respiratory syndrome coronavirus 2) (UniProt P0DTD1); experiment: Inhibition of recombinant SARS-CoV-2 3CLpro expressed in Escherichia coli NiCo21(DE3) assessed as residual activity at 500 uM using DABCYL-KTSAVLQSGFRKME-EDANS as substrate preincubated for 30 mins followed by substrate addition and measured by FRET assay relative to control; procedure, shortened: as §5
[15] = target: UDP-N-acetylglucosamine 1-carboxyvinyltransferase (Escherichia coli K-12) (UniProt P0A749); experiment: Inhibition of recombinant Escherichia coli MurA assessed as residual activity at 500 uM using UDP-N-acetylglucosamine as substrate preincubated for 30 mins in presence of 1 mM DTT followed by substrate addition and measured by malachite green based colorimetric assay relative to control
[16] = Thiol reactivity of compound at 100 uM measured by DTNB assay; format: physicochemical

| SMILES | Activity_index [1] | Activity_index [2] | Activity [3] [%] | Activity [4] [%] | Activity_index [5] | Stability [6] | Activity [7] [%] | Activity_index [8] | Activity_index [9] | Activity [10] | Activity_index [11] | Activity [12] [%] | Activity [13] [%] | Activity [14] [%] | Activity [15] [%] | Activity [16] |
| --- | --- | --- | --- | --- | --- | --- | --- | --- | --- | --- | --- | --- | --- | --- | --- | --- |
| CCOC(=O)c1sc(Br)nc1C | 1.3 | 0.9 | 9.1 | 93 | 0.9 | Unstable | 115 | 1 | 1.3 | Active | 1 | 85.8 | 19.5 | 91.6 | 103 |  |
| Nc1ncc(Br)s1 | 1.6 | 1.1 | 9 | 91 | 0.9 | Stable | 156 | 1 | 1.5 | Active | 1 | 79.4 | 21.1 | 42.5 | 100 |  |
| Cc1cnc(N)s1 | 1.3 | 0.9 | 85.2 | 92 | 1 | Stable | 118 | 1 | 1.3 | Active | 1 | 79.8 | 95.2 | 88 | 94.6 |  |
| N#Cc1cnc(N)s1 | 1 | 1.2 | 6.1 | 91 | 0.9 | Stable | 90.8 | 1 | 0.8 | Active | 1 | 74.1 | 18.9 | 1.1 | 102 |  |
| N#Cc1cnc(NC(=O)C(=O)O)s1 | 0.9 | 0.9 | 90.6 | 105 | 0.9 | Stable | 150 | 1 | 0.7 | Active | 1 | 97.6 | 112 | 104 | 114 |  |
| CCOC(=O)c1csc(N)n1 | 1.1 | 1 | 9 | 89 | 0.9 | Stable | 93.7 | 0.8 | 0.7 | Active | 1 | 76.3 | 18.6 | 18.9 | 105 |  |
| O=C(O)c1csc(-c2ccc(F)cc2)n1 | 1.1 | 0.9 | 12.8 | 94 | 0.9 | Stable | 141 | 0.8 | 0.8 | Active | 1 | 88.1 | 58.7 | 82.6 | 90 |  |
| O=S(=O)(Cc1ccccc1)Nc1nccs1 | 22.2 | 2 | 0 | 93 | 1 | Stable | 45.2 | 0.8 | 10.2 | Active | 1 | 82.8 | 0 | 20 | 94 |  |
| COC(=O)CC(=O)Nc1ncc(C#N)s1 | 0.9 | 1 | 5.8 | 88 | 0.9 | Stable | 92.6 | 1 | 1 | Active | 1 | 86.3 | 29.7 | -4.7 | 112 |  |
| N#Cc1cnc(Br)s1 | 1 | 1 | 94.3 | 94 | 0.9 | Stable | 128 | 1 | 0.8 | Active | 1 | 75.5 | 96 | 101 | 100 |  |
| O=C(O)C(=O)Nc1ncc(Br)s1 | 1 | 0.9 | 1.2 | 94 | 0.9 | Stable | 28.9 | 1 | 1.2 | Active | 1 | 82.8 | 11.3 | 62.2 | 112 |  |
| O=C(O)c1csc(Nc2cccc3ncccc23)n1 | 1.3 | 2.4 | 0 | 82 | 1 | Stable | 36.8 | 1 | 1.6 | Active | 1 | 41.2 | 1.4 | 42.7 | 80.9 |  |
| Cc1nc(CCl)cs1 | 1 | 0.9 | 48.4 | 100 | 0.9 |  | 124 | 1 | 0.8 | Active | 1 | 90.9 | 89.6 | 96.8 | 112 | Active |
| Brc1nncs1 | 1 | 0.9 | 143 | 93 | 0.9 |  | 106 | 1 | 1.2 | Active | 1 | 78.3 | 47 | 5.1 | 114 |  |
